Test results reported in ChEMBL document CHEMBL1671761, “Preclinical characterization of BI 201335, a C-terminal carboxylic acid inhibitor of the hepatitis C virus NS3-NS4A protease” (Antimicrob Agents Chemother, 2010).

What was measured:
Rattus norvegicus [1] = species on record: Rattus norvegicus; assay: Inhibition of rat 5-HT1 receptor at 10 uM
[2] = molecular target: 5-hydroxytryptamine receptor 1A (Homo sapiens) (UniProt P08908); assay: Inhibition of human 5-HT1A receptor at 10 uM
Caspase-5 (Homo sapiens) = Caspase-5 (Homo sapiens) (UniProt P51878); assay: Inhibition of human caspase-5 at 10 uM
Homo sapiens [3] = species on record: Homo sapiens; assay: Inhibition of human nicotinic acetylcholine receptor at 10 uM
Caspase-6 (Homo sapiens) = Caspase-6 (Homo sapiens) (UniProt P55212); assay: Inhibition of human caspase-6 at 10 uM
Chain of Caspase-6 (Homo sapiens) (P55212 24-179 limits assumed): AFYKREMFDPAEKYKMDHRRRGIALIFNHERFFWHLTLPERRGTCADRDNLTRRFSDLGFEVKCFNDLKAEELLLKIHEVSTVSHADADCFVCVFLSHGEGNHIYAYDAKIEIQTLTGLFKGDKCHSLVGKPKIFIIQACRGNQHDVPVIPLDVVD
Chain of Caspase-6 (Homo sapiens) (P55212 194-293 limits assumed): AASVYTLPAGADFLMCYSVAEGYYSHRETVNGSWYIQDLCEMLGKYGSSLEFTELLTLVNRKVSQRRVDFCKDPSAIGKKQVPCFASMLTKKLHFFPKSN

[4] = molecular target: Matrix metalloproteinase-14 (Homo sapiens) (UniProt P50281); assay: Inhibition of human MMP-14 at 10 uM
Rattus norvegicus [5] = species on record: Rattus norvegicus; assay: Inhibition of rat GABA B receptor at 10 uM
[6] = molecular target: Angiotensin-converting enzyme (Homo sapiens) (UniProt P12821); assay: Inhibition of human ACE at 10 uM
[7] = molecular target: Pro-cathepsin H (Homo sapiens) (UniProt P09668); assay: Inhibition of human cathepsin H at 10 uM
Rattus norvegicus [8] = species on record: Rattus norvegicus; assay: Inhibition of rat potassium channel-V at 10 uM
[9] = molecular target: Procathepsin L (Homo sapiens) (UniProt P07711); assay: Inhibition of human cathepsin L at 10 uM
Rattus norvegicus [10] = species on record: Rattus norvegicus; assay: Inhibition of rat sodium channel site 2 at 10 uM
[11] = molecular target: Histamine H1 receptor (Homo sapiens) (UniProt P35367); assay: Inhibition of human H1 receptor at 10 uM
Chain of Histamine H1 receptor (Homo sapiens) (P35367 whole entry): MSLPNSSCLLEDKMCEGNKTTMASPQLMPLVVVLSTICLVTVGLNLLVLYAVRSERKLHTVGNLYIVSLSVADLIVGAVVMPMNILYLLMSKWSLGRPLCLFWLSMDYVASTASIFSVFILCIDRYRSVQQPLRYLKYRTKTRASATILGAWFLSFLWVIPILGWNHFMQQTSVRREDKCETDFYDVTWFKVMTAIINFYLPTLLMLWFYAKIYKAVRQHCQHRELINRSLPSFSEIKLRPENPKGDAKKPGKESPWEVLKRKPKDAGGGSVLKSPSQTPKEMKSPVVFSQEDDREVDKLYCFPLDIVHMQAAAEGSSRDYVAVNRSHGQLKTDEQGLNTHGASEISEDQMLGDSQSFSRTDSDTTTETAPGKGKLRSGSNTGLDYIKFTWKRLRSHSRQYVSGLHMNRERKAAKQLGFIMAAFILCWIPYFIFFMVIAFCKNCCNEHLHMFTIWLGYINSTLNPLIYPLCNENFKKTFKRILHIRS

Rattus norvegicus [12] = species on record: Rattus norvegicus; assay: Inhibition of rat mAChR at 10 uM
[13] = molecular target: Adenosine receptor A2a (Homo sapiens) (UniProt P29274); assay: Inhibition of human adenosine A2A receptor at 10 uM
[14] = molecular target: Neutrophil collagenase (Homo sapiens) (UniProt P22894); assay: Inhibition of human MMP-8 at 10 uM
Chain of Neutrophil collagenase (Homo sapiens) (P22894 101-467 limits assumed): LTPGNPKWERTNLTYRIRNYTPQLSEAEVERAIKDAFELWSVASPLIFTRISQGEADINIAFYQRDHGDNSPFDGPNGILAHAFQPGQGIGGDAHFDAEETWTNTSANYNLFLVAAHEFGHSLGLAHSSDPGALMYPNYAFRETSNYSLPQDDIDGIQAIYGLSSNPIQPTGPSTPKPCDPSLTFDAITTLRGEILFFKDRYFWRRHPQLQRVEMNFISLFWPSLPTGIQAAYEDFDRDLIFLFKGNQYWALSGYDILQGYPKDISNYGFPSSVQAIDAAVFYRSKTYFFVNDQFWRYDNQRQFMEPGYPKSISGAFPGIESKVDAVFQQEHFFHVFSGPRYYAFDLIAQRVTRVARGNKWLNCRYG

Caspase-1 (Homo sapiens) = Caspase-1 (Homo sapiens) (UniProt P29466); assay: Inhibition of human caspase-1 at 10 uM
Chain of Caspase-1 (Homo sapiens) (P29466 120-297 limits assumed): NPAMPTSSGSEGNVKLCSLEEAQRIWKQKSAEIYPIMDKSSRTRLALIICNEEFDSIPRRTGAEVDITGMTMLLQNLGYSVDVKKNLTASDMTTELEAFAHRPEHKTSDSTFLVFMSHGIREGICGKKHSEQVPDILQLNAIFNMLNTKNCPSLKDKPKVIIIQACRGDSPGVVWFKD
Chain of Caspase-1 (Homo sapiens) (P29466 317-404 limits assumed): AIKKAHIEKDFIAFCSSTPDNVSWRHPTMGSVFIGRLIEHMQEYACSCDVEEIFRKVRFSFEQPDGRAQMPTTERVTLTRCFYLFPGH

Hepatitis C virus = assay: Antiviral activity against HCV 2a clone JFH1 infected in Huh7 cells assessed as inhibition of viral replication after 72 hrs by RT-PCR; type: functional, organism-based, Hepacivirus hominis; conditions: genotype 2a clone JFH1, Huh-7, 72 h
Summary of the method: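 Genotype 2a replicon (Huh-7 cells carrying an unadapted JFH-1 NS3-NS5B subgenomic replicon) was kept with 0.25 mg/ml G418 and plated at 10,000 cells/well without G418. Next day, serial dilutions in DMEM/10% FBS/0.5% DMSO were added for 72 h. Replicon RNA was measured by TaqMan RT-PCR and normalized to total RNA. Mean ± SD, ≥3 experiments.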

[15] = molecular target: 72 kDa type IV collagenase (Homo sapiens) (UniProt P08253); assay: Inhibition of human MMP-2 at 10 uM
[16] = molecular target: Glutamate receptor ionotropic, delta-1 (Rattus norvegicus) (UniProt Q62640); assay: Inhibition of rat glutamate receptor at 10 uM
[17] = molecular target: Serine/threonine protein phosphatase PP2B-alpha catalytic subunit (Homo sapiens) (UniProt P16298); assay: Inhibition of human PP2B at 10 uM
[18] = molecular target: Matrix metalloproteinase-9 (Homo sapiens) (UniProt P14780); assay: Inhibition of human MMP-9 at 10 uM
Caspase-3 (Homo sapiens) = Caspase-3 (Homo sapiens) (UniProt P42574); assay: Inhibition of human caspase-3 at 10 uM
[19] = molecular target: Neprilysin (Homo sapiens) (UniProt P08473); assay: Inhibition of human neutral endopeptidase at 10 uM
[20] = molecular target: Matrilysin (Homo sapiens) (UniProt P09237); assay: Inhibition of human MMP-7 at 10 uM
[21] = molecular target: Inositol 1,4,5-trisphosphate-gated calcium channel ITPR1 (Rattus norvegicus) (UniProt P29994); assay: Inhibition of rat IP3 receptor at 10 uM
Chain of Inositol 1,4,5-trisphosphate-gated calcium channel ITPR1 (Rattus norvegicus) (P29994 whole entry, looked up): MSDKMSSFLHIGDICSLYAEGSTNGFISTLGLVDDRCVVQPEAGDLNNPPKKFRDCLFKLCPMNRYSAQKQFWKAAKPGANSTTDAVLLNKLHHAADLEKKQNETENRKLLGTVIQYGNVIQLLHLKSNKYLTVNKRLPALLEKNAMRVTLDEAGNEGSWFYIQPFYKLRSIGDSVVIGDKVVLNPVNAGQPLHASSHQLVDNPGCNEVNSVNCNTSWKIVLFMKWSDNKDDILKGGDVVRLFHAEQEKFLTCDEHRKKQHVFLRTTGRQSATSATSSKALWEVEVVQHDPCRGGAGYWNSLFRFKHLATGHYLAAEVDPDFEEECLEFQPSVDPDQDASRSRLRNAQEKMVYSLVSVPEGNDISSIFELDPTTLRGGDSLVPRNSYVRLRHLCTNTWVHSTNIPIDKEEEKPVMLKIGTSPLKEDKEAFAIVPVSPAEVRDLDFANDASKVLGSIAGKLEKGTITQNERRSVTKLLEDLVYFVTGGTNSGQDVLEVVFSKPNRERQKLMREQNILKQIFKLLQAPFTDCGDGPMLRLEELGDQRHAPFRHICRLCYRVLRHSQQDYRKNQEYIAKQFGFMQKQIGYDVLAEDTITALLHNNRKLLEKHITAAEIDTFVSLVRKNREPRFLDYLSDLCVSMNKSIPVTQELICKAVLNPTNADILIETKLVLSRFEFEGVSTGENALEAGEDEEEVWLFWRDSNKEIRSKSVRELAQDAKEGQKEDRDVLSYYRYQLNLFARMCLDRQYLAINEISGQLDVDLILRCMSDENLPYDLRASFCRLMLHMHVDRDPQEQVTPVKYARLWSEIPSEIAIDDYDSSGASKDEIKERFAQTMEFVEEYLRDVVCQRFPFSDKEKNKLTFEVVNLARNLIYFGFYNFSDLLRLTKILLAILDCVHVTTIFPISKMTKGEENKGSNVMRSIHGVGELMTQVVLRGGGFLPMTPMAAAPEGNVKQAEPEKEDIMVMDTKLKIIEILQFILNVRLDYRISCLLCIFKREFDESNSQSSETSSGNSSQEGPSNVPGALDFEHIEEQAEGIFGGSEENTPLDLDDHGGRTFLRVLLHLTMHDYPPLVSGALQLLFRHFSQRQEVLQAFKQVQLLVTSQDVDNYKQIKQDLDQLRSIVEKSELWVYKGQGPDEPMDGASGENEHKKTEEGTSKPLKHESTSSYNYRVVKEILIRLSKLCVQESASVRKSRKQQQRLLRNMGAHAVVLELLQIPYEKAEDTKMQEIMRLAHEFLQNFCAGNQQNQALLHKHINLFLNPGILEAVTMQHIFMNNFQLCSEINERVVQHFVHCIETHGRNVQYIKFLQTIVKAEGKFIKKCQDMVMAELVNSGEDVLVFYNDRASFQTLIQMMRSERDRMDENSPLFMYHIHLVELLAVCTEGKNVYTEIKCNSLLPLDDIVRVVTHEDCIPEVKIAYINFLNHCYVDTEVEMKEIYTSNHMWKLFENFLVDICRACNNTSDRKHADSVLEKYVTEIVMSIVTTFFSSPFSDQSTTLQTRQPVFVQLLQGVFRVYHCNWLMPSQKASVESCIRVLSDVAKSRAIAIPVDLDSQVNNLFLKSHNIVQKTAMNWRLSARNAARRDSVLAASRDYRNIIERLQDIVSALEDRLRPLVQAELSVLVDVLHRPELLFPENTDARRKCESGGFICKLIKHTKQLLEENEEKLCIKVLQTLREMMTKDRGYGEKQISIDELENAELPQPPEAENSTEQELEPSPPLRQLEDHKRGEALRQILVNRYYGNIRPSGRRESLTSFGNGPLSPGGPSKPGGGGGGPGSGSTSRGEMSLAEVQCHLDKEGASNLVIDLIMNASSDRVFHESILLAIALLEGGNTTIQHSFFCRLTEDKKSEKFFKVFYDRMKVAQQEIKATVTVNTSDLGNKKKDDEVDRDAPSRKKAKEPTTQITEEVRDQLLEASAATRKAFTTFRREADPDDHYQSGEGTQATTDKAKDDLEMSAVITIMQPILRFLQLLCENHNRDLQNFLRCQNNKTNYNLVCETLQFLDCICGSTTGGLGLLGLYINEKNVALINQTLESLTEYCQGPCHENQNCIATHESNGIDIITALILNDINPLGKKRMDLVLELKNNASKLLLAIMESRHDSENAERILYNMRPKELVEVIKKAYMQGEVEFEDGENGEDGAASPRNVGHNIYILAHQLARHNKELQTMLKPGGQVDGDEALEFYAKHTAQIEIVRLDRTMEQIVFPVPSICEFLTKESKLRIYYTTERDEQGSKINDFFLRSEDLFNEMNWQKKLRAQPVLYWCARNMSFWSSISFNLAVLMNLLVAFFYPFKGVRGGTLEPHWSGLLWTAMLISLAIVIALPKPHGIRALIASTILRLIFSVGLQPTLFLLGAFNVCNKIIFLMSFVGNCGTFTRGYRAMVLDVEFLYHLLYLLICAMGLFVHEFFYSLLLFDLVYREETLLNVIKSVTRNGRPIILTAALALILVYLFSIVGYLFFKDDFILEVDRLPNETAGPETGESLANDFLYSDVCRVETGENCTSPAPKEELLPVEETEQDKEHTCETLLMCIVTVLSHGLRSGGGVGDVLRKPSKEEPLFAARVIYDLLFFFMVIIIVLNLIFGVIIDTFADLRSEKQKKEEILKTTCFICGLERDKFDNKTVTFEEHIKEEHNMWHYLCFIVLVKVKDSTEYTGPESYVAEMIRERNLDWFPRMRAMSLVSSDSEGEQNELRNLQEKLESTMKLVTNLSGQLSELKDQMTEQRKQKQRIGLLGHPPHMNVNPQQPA

Trypsin (Homo sapiens) = Trypsin (Homo sapiens) (UniProt P07477+P07478+P35030); assay: Inhibition of human trypsin at 10 uM; type: protein assay
[22] = molecular target: 5-hydroxytryptamine receptor 2A (Rattus norvegicus) (UniProt P14842); assay: Inhibition of rat 5-HT2A receptor at 10 uM
[23] = Mean retention time in Sprague-Dawley rat at 5 mg/kg, po; type: ADME, organism-based, Sparague-Dawley; parameters: dose 5 mg/kg, route oral; conditions: in vivo
Summary of the method: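 Male Sprague-Dawley rats (275-300 g), fasted overnight with 10% dextrose water. Single oral dose in 0.5% Methocel/0.3% Tween 80 at 10 ml/kg. Carotid-cannula blood taken 0-8 h, with plasma from 3 rats pooled per time point. Solid-phase extraction, then LC-MS/MS at m/z 869.3 (LOQ 10 nM). Noncompartmental analysis.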

Homo sapiens [24] = species on record: Homo sapiens; assay: Inhibition of human dopamine receptor 4.2 at 10 uM
[25] = molecular target: Small conductance calcium-activated potassium channel (Rattus norvegicus) (UniProt P70604+P70606+P70605); assay: Inhibition of rat Small conductance calcium-activated potassium channel at 10 uM; type: protein assay
[26] = molecular target: Histamine H2 receptor (Homo sapiens) (UniProt P25021); assay: Inhibition of human H2 receptor at 10 uM
[27] = molecular target: D(3) dopamine receptor (Homo sapiens) (UniProt P35462); assay: Inhibition of human dopamine receptor 3 at 10 uM
[28] = molecular target: D(2) dopamine receptor (Homo sapiens) (UniProt P14416); assay: Inhibition of human dopamine receptor 2L at 10 uM
Chain of D(2) dopamine receptor (Homo sapiens) (P14416 whole entry): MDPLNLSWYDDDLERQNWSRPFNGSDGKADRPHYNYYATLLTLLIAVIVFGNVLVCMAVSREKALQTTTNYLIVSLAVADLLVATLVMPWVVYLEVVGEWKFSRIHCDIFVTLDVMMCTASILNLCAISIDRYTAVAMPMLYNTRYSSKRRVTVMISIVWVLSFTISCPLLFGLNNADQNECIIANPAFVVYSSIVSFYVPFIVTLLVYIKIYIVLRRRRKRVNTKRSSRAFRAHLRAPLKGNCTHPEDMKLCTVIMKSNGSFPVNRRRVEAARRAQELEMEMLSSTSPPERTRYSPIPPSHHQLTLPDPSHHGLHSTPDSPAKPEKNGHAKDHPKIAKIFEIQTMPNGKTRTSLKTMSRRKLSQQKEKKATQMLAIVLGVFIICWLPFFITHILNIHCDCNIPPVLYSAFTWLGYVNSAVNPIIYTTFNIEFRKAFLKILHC

Mesocricetus auratus = species on record: Mesocricetus auratus; assay: Inhibition of syrian hamster potassium channel-ATP at 10 uM
[29] = AUC in monkey at 5 mg/kg, po; type: ADME, organism-based, Macaca mulatta; parameters: dose 5 mg/kg, route oral; conditions: rhesus monkey, plasma
Summary of the method: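 Single oral dose of 5 mg/kg in 0.5% Methocel with 0.3% Tween 80 (10 ml/kg) to fasted male animals: Sprague-Dawley rats (275-300 g, overnight fast with 10% dextrose water), rhesus monkeys, beagle dogs. Rat blood from cannulated carotid at 0-8 h, pooled from 3 rats per time point; monkey/dog n=3. Plasma solid-phase extracted, LC-MS/MS at m/z 869.3; noncompartmental analysis.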

[30] = molecular target: Collagenase 3 (Homo sapiens) (UniProt P45452); assay: Inhibition of human MMP-13 at 10 uM
Caspase-4 (Homo sapiens) = Caspase-4 (Homo sapiens) (UniProt P49662); assay: Inhibition of human caspase-4 at 10 uM
[31] = molecular target: Angiotensin-converting enzyme (Oryctolagus cuniculus) (UniProt P12822); assay: Inhibition of rabbit ACE at 10 uM
[32] = molecular target: D(2) dopamine receptor (Homo sapiens) (UniProt P14416); assay: Inhibition of human dopamine receptor 2s at 10 uM
[33] = molecular target: Adenosine receptor A1 (Homo sapiens) (UniProt P30542); assay: Inhibition of human adenosine A1 receptor at 10 uM
[34] = Mean retention time in dog at 5 mg/kg, po; type: ADME, organism-based, Canis lupus familiaris; parameters: dose 5 mg/kg, route oral; conditions: in vivo
Summary of the method: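 Fasted male beagle dogs (9.8-13.8 kg) given a single oral dose in 0.5% Methocel/0.3% Tween 80. Plasma taken by solid-phase extraction and measured by LC-MS/MS at m/z 869.3 (LOQ 50 nM). Noncompartmental analysis. Mean ± SE for three males.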

[35] = molecular target: Cathepsin G (Homo sapiens) (UniProt P08311); assay: Inhibition of human cathepsin G at 10 uM
Chain of Cathepsin G (Homo sapiens) (P08311 whole entry): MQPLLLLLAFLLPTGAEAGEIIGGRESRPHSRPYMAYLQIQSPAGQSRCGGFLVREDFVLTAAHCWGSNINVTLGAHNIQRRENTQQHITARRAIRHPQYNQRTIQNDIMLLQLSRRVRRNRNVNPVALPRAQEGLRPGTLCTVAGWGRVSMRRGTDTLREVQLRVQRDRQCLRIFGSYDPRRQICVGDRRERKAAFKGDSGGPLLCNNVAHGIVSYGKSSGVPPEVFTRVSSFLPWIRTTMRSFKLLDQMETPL

In the case of C=C[C@@H]1C[C@]1(NC(=O)[C@@H]1C[C@@H](Oc2cc(-c3csc(NC(=O)C(C)C)n3)nc3c(Br)c(OC)ccc23)CN1C(=O)[C@@H](NC(=O)OC1CCCC1)C(C)(C)C)C(=O)O, the inhibition (Rattus norvegicus [1]) is reported as 10%, the inhibition [2] is reported as 18% and the inhibition (Caspase-5 (Homo sapiens)) is reported as 24%. The inhibition (Homo sapiens [3]) was 22%, the inhibition (Caspase-6 (Homo sapiens)) was 28% and the inhibition [4] was 3%. The inhibition (Rattus norvegicus [5]) was 9%, the inhibition [6] was 5% and the inhibition [7] was 21%. For the same molecule, the inhibition (Rattus norvegicus [8]) was 7%, the inhibition [9] was 7% and the inhibition (Rattus norvegicus [10]) was 12%. It also gave an inhibition [11] of 3%, an inhibition (Rattus norvegicus [12]) of 5% and an inhibition [13] of 23%. It also gave an inhibition [14] of 6%, an inhibition (Caspase-1 (Homo sapiens)) of 13% and an EC50 (Hepatitis C virus) of 0.05 µM. It also gave an inhibition [15] of 10%, an inhibition [16] of 38% and an inhibition [17] of 50%. It also gave an inhibition [18] of 13%, an inhibition (Caspase-3 (Homo sapiens)) of 5% and an inhibition [19] of 3%. The inhibition [20] was 6%, the inhibition [21] was 0% and the inhibition (Trypsin (Homo sapiens)) was 2%. The inhibition [22] was 7%, the MRT [23] was 3.18 h and the inhibition (Homo sapiens [24]) was 58%. For the same molecule, the inhibition [25] was 2%, the inhibition [26] was 21% and the inhibition [27] was 4%. The inhibition [28] was 1%, the inhibition (Mesocricetus auratus) was 12% and the AUC [29] was 8.3 µM·h. The inhibition [30] was 5%, the inhibition (Caspase-4 (Homo sapiens)) was 33% and the inhibition [31] was 5%. For the same molecule, the inhibition [32] was 10%, the inhibition [33] was 2% and the MRT [34] was 3.7 h. The inhibition [35] was 18%.
